One data set concerns Mus musculus. The data set can be described thus: Systemic toxicity in NCr nu/nu athymic mouse xenografted with human A549 cells assessed as body weight at 92 umol/kg, iv administered two times a week for 4 weeks (reference value: 25.0 +/-0.78 gms). In kind it is organism-based. The settings on record: in vivo, 672 h.
Data set [1] deals with NCI-H1703. In words: Induction of apoptosis in human NCI-H1703 cells assessed as cleaved caspase-7 level at 5 to 25 uM by immunoblot analysis. The note with it: 5 to […] uM. In kind it is functional, cell-based. On the technique in general: Immunoblotting shows a protein as a band on a membrane.
Data set [2] relates to A549. In words: Anticancer activity against human A549 cells xenografted in NCr nu/nu athymic mouse assessed as reduction of tumor growth at 92 umol/kg, iv administered two times a week for 4 weeks. Format: functional, organism-based. A digest of the protocol: (§1)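 A549 cells (RPMI 1640 + 10% FBS, ≤4 passages) harvested at 70–80% confluence, 5 × 10^6 cells in PBS implanted s.c.; at ~3 mm × 3 mm tumors, mice randomized into groups of 12. Tail-vein injection at 92 μmol/kg in 20 μL DMSO, twice weekly for 4 weeks; saline or DMSO controls. Tumors caliper-measured twice weekly, volume = π/2 × L × W². Tumors resected at end, frozen, extracted for metabolite analysis by LC/MS.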

Data set [3] concerns Tumour. The data set can be described thus: Drug uptake in tumor of NCr nu/nu athymic mouse xenografted with human A549 cells at 92 umol/kg, iv administered two times a week for 4 weeks. Format: ADME, organism-based, Neoplasm. The settings on record: in vivo, 672 h. A digest of the protocol: as §1
Data set [4] deals with Tumour. In words: Drug metabolism in tumor of NCr nu/nu athymic mouse xenografted with human A549 cells assessed as metabolite formation at 92 umol/kg, iv administered two times a week for 4 weeks. In kind it is ADME, organism-based, Neoplasm. The note with it: in vivo, 672 h. A digest of the protocol:
as §1
In general terms: In xenograft studies the graft and the host belong to different species.

Data set [5] can be described thus: Prodrug activation assessed as GSH reactivity in aqueous phosphate buffer at pH 7.4 by UV-Visible spectrophotometer analysis. Format: physicochemical. A digest of the protocol: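 UV–vis kinetics at 37 °C in 0.1 M phosphate buffer, pH 7.4, with 50 μM DTPA and 4 mM GSH, with or without 40 nM recombinant GSTP1 or GSTA1. Substrate (typically 10 μM) added after thermal equilibration. Ratios are k with enzyme over k with GSH alone.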

Data set [6] addresses T1, Poly [ADP-ribose] polymerase 1 (Homo sapiens, UniProt P09874). In words: Inhibition of PARP-1 (unknown origin) assessed as incorporation of biotinylated poly ADP-ribose onto histone proteins measured without activation by GSH by colorimetric analysis. The method in brief:
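Colorimetric PARP assay kit measuring biotinylated poly(ADP-ribose) incorporation onto histones, run per the manufacturer's protocol. Absorbance read at 450 nm. Inhibitor tested over 0.01 nM–1 μM, prodrug given without GSH activation. At least three experiments, each at least in triplicate.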

The nature of data set [7]: In vitro antiproliferative activity against human NCI-H1568 cells assessed as inhibition of cell proliferation after 72 hrs by MTT assay. In kind it is functional, cell-based. The settings on record: NCI-H1568, 72 h. Background: Tetrazolium assays rely on reduction of a dye to a coloured formazan, in cell work by metabolically active cells.
For data set [8], the system named is NCI-H1703. The data set can be described thus: In vitro antiproliferative activity against human NCI-H1703 cells assessed as inhibition of cell proliferation after 72 hrs by MTT assay. In kind it is functional, cell-based. The note with it: NCI-H1703, 72 h.
Data set [9] is described as follows: In vitro antiproliferative activity against human H441 cells assessed as inhibition of cell proliferation after 72 hrs by MTT assay. Format: functional, cell-based. The settings on record: NCI-H441, 72 h.
The subject of the next data set is NCI-H1693. The data set can be described thus: In vitro antiproliferative activity against human NCI-H1693 cells assessed as inhibition of cell proliferation after 72 hrs by MTT assay. In kind it is functional, cell-based. The note with it: NCI-H1693, 72 h.
A further data set deals with NCI-H2122. The data set can be described thus: In vitro antiproliferative activity against human NCI-H2122 cells assessed as inhibition of cell proliferation after 72 hrs by MTT assay. Format: functional, cell-based. The settings on record: NCI-H2122, 72 h.
Another data set relates to NCI-H322M. In words: In vitro antiproliferative activity against human NCI-H322M cells assessed as inhibition of cell proliferation after 72 hrs by MTT assay. In kind it is functional, cell-based.
Data set [10] in a line: In vitro antiproliferative activity against human H23 cells assessed as inhibition of cell proliferation after 72 hrs by MTT assay. Format: functional, cell-based. The note with it: NCI-H23, 72 h.
The next data set concerns NCI-H2030. The data set can be described thus: In vitro antiproliferative activity against human NCI-H2030 cells assessed as inhibition of cell proliferation after 72 hrs by MTT assay. The note with it: NCI-H2030, 72 h. In kind it is functional, cell-based.
Data set [11] is described as follows: In vitro antiproliferative activity against human NCI-H1944 cells assessed as inhibition of cell proliferation after 72 hrs by MTT assay. The note with it: NCI-H1944, 72 h. In kind it is functional, cell-based.
In a further data set the test system is NCI-H1792. The data set can be described thus: In vitro antiproliferative activity against human NCI-H1792 cells assessed as inhibition of cell proliferation after 72 hrs by MTT assay. In kind it is functional, cell-based. The settings on record: NCI-H1792, 72 h.
Data set [12] relates to A549. The data set can be described thus: In vitro antiproliferative activity against human A549 cells assessed as inhibition of cell proliferation after 72 hrs by MTT assay. The note with it: A549, 72 h. In kind it is functional, cell-based.
Data set [13] can be described thus: In vitro antiproliferative activity against human NCI-H2023 cells assessed as inhibition of cell proliferation after 72 hrs by MTT assay. The note with it: NCI-H2023, 72 h. In kind it is functional, cell-based.
Data set [14] in a line: In vitro antiproliferative activity against human H460 cells assessed as inhibition of cell proliferation after 72 hrs by MTT assay. Format: functional, cell-based. The settings on record: NCI-H460, 72 h.
Data set [15] deals with NCI-H1703. In words: Increase in intracellular nitric oxide release in human NCI-H1703 cells at 10 uM after 30 mins by DAF-FM dye based luminescence spectrometer analysis. Format: functional, cell-based.
The test system of data set [16] is NCI-H1703. The data set can be described thus: Increase in intracellular reactive oxygen/nitrogen species in human NCI-H1703 cells at 10 uM after 60 mins by DCF-DA dye based luminescence spectrometer analysis. In kind it is functional, cell-based. The method in brief:
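Cells in six-well plates (6 × 10^5/well) loaded with 5 μM DCF-DA in HBSS, 30 min at 37 °C, 5% CO2, then rinsed. Fresh HBSS with compound (10 μM) or DMSO control added. After 60 min cells scraped into HBSS; DCF fluorescence read at ex 488 / em 530 nm. At least three experiments, each at least in triplicate.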

In data set [17] the test system is NCI-H1703. The data set can be described thus: Induction of DNA strand break damage in human NCI-H1703 cells at 5 uM after 24 hrs by comet assay. Format: functional, cell-based.
For data set [18], the system named is A549. In words: Retention time of the compound in human A549 cells at 10 uM by LC/MS/MS analysis. Format: ADME, cell-based. The note with it: a549, 10 µM. The method in brief:
(§2)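 A549 cells plated in flasks overnight at 37 °C, then treated with 10 μM compound for varying times. Lysed by scraping in 10 mM HCl/acetonitrile, 5% sulfosalicylic acid added, centrifuged at 12000g for 15 min, filtered. Analyzed on a C18 column, 0.2 mL/min, H2O/acetonitrile/0.1% formic acid gradient, by Q-TOF LC/MS/MS in positive mode; extracted ion chromatograms at [M+H]+.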

The target of data set [19] is Glutathione S-transferase P (Homo sapiens, UniProt P09211). The data set can be described thus: Ratio of prodrug activation in presence of GSH and recombinant GSTP1 (unknown origin) to prodrug activation in presence of GSH by UV-Visible spectrophotometry. A digest of the protocol:
(§3)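 UV–vis kinetics at 37 °C in 0.1 M phosphate buffer, pH 7.4, with 50 μM DTPA and 4 mM GSH, with or without 40 nM recombinant GSTP1 or GSTA1. Substrate (typically 10 μM) added after thermal equilibration. Absorbance followed at 302 nm; first-order rate from an exponential fit. Ratios are k with enzyme over k with GSH alone.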

Data set [20] addresses T2, Glutathione S-transferase A1 (Homo sapiens, UniProt P08263).
T2 sequence (P08263 whole entry): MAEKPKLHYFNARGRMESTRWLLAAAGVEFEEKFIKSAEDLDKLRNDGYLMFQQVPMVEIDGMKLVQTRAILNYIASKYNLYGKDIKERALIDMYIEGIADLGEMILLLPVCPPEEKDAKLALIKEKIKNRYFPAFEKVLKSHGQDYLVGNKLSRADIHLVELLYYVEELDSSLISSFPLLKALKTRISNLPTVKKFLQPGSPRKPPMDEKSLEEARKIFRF
The data set can be described thus: Ratio of prodrug activation in presence of GSH and recombinant GSTA1 (unknown origin) to prodrug activation in presence of GSH by UV-Visible spectrophotometry. A digest of the protocol:
as §3

Data set [21] concerns the target T1, Poly [ADP-ribose] polymerase 1. In words: Inhibition of PARP-1 (unknown origin) assessed as incorporation of biotinylated poly ADP-ribose onto histone proteins by colorimetric analysis.
Data set [22] has as its system A549. The data set can be described thus: Retention time of the compound in human A549 cells treated with 2-(2,4-dinitrophenoxy)-1-(4-(2-fluoro-5-((4-oxo-3,4-dihydrophthalazin-1-yl)methyl)benzoyl)piperazin-1-yl)diazene oxide at 10 uM by LC/MS/MS analysis. Format: ADME, cell-based. The settings on record: a549, 10 µM. The method in brief: as §2
The next data set deals with NCI-H1355. In words: In vitro antiproliferative activity against human NCI-H1355 cells assessed as inhibition of cell proliferation after 72 hrs by MTT assay. In kind it is functional, cell-based. The settings on record: NCI-H1355, 72 h.

Calls of active or inactive are those of the source. No cut-off for these calls is given here.

T1 sequence (P09874 whole entry): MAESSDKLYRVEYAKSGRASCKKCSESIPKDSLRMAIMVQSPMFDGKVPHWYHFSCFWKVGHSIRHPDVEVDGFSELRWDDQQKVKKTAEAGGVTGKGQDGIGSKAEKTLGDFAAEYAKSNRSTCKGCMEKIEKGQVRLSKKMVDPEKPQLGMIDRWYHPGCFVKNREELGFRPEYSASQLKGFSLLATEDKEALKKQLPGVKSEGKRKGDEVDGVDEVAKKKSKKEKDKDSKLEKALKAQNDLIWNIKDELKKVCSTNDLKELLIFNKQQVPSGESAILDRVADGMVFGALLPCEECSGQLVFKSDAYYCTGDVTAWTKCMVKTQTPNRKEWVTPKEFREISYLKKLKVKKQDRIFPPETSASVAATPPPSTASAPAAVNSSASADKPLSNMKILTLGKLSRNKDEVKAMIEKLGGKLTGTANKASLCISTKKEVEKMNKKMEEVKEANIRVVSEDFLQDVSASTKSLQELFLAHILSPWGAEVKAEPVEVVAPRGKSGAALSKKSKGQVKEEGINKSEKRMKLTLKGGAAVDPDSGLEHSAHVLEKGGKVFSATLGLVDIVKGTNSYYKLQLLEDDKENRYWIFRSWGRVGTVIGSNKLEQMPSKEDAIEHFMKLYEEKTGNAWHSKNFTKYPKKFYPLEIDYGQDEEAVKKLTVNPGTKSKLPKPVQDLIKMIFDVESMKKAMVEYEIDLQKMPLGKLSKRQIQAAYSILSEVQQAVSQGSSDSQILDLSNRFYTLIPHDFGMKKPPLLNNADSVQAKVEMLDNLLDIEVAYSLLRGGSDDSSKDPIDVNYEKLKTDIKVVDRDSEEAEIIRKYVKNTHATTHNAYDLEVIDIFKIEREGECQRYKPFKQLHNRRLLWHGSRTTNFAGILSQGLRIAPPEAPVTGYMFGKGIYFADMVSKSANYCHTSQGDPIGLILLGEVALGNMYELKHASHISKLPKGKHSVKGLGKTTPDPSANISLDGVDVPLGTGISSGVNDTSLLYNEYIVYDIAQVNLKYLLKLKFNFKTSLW
Sequence of Glutathione S-transferase P (P09211 whole entry): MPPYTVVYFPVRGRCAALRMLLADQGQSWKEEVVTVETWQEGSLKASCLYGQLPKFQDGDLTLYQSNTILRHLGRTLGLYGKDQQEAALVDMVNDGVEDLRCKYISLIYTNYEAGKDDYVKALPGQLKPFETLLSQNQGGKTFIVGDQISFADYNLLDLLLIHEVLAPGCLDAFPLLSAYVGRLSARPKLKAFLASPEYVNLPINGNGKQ

As for `O=C(c1cc(Cc2n[nH]c(=O)c3ccccc23)ccc1F)N1CCN(C(=O)C2CC2)CC1` [OLAPARIB], the Activity with Mus musculus is 25.6 g. Besides, the outcome with NCI-H1703 [1] was inactive.
The term IC50 denotes the concentration needed to halve the response being measured. As for `O=C(c1cc(Cc2n[nH]c(=O)c3ccccc23)ccc1F)N1CCN(/[N+]([O-])=N/Oc2ccc([N+](=O)[O-])cc2[N+](=O)[O-])CC1`, the “growth inhibition (GI)” value in the data set with A549 [2] is “Active”. Besides, the Activity with Mus musculus stood at 27.7 g. Moreover, the Drug uptake result with Tumour [3] is reported as “Active”. The Drug metabolism entry in the data set on Tumour [4] is “metabolite_detected”. Moreover, the t1/2 in [5] is 11.6 min. The IC50 is 0.058 µM in [6]; 3 µM in data set [7]; 4.3 µM in the data set on NCI-H1703 [8]; 4.5 µM in data set [9]; 5.4 µM with NCI-H1693; 7.5 µM in the data set with NCI-H2122. The IC50 with NCI-H322M came out at 7.9 µM; in data set [10], 8.4 µM; in the data set on NCI-H2030, 9.2 µM; in [11] it was 10.5 µM; in the data set on NCI-H1792, 12.7 µM; with A549 [12] it was 13.5 µM. The IC50 turned out to be 15 µM in data set [13] and 16.4 µM in [14]. In addition, the result in the data set with NCI-H1703 [15], in the data set on NCI-H1703 [16], with NCI-H1703 [17] and in the data set on NCI-H1703 [1] was Active. The Retention_time in the data set on A549 [18] is on record as 18.2 min. Besides, the results for the Ratio in data set [19] and in data set [20] were 10.6 and 20.4, respectively.
Turning to `O=C(c1cccc(Cc2n[nH]c(=O)c3ccccc23)c1)N1CCNCC1`, the IC50 in data set [21] turned out to be 0.0305 µM.
In turn, `O=C(c1cc(Cc2n[nH]c(=O)c3ccccc23)ccc1F)N1CCNCC1` came in with a Retention_time with A549 [22] of 11.9 min. For the same compound, the 50% inhibitory concentration (IC50) in data set [21] was determined as 0.0069 µM.
`CNc1ccc(C(=O)Oc2cc(O/N=[N+](\[O-])N(C)C)c([N+](=O)[O-])cc2[N+](=O)[O-])cc1`: the t1/2 in [5] was 2 min. In addition, the Ratio was 5.4 in data set [19] and 3.7 in data set [20].
In the case of `N[C@@H](CCC(=O)N[C@@H](CSc1ccc([N+](=O)[O-])cc1[N+](=O)[O-])C(=O)NCC(=O)O)C(=O)O`, the Retention_time in the data set with A549 [22] is 13.8 min.
For `O=C(c1cccc(Cc2n[nH]c(=O)c3ccccc23)c1)N1CCN(/[N+]([O-])=N/Oc2ccc([N+](=O)[O-])cc2[N+](=O)[O-])CC1`, the t1/2 in data set [5] is 11.2 min. In addition, the concentration for half-maximal inhibition (IC50) was 0.123 µM in [6]; 6.5 µM in data set [7]; 6.8 µM in the data set on NCI-H1703 [8]; 8.1 µM in [9]; 5.3 µM with NCI-H1693; 11.2 µM in the data set with NCI-H2122. Moreover, the half-maximal inhibitory concentration (IC50) with NCI-H322M came to 9 µM; with NCI-H1355, 11.4 µM; in data set [10], 7.5 µM; with NCI-H2030, 13.8 µM; in data set [11] it was 14 µM; in the data set with NCI-H1792, 14 µM. The concentration for half-maximal inhibition (IC50) with A549 [12] was determined as 16.8 µM; in data set [13], 19.4 µM; in data set [14] it was 13.8 µM. Also, the outcome with NCI-H1703 [15] and in the data set on NCI-H1703 [16] was Active.

(Values after ChEMBL document CHEMBL3232734, “Nitric oxide (NO) releasing poly ADP-ribose polymerase 1 (PARP-1) inhibitors targeted to glutathione S-transferase P1-overexpressing cancer cells” (J Med Chem, 2014).)
